Measurements: ChEMBL document CHEMBL2385024, “Antiviral alkaloids produced by the mangrove-derived fungus Cladosporium sp. PJX-41” (J Nat Prod, 2013)

Each molecule was assayed on Influenza A virus (assay: Antiviral activity against Influenza A virus H1N1 infected in dog MDCK cells after 48 hrs by CPE inhibition assay).
Format: functional, organism-based
In short: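 CPE-inhibition format against influenza A (H1N1), with ribavirin run in parallel as the positive control; activity is expressed as IC50.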
`CC(C)=C1NC(=O)[C@@H](C[C@]2(O)c3ccccc3N3C(=O)[C@H](C)N[C@H]32)n2c1nc1ccccc1c2=O` was tested, and the IC50 was 82 µM.
With `O=C1N[C@H]2c3[nH]c4ccccc4c3C[C@@H]1n1c2nc2ccccc2c1=O` the IC50 was > 200 µM.
`O=C1N[C@@H](O)c2nc3ccccc3c(=O)n2[C@@H]1Cc1c[nH]c2ccccc12` gave an IC50 of 100 µM.
With `O=C1NC(=O)[C@@H](Cc2c[nH]c3ccccc23)n2c1nc1ccccc1c2=O` the IC50 was 100 µM.
`O=C1NC(=O)[C@H](Cc2c[nH]c3ccccc23)n2c1nc1ccccc1c2=O` was tested, and the IC50 was 85 µM.
`CC(C)=C1NC(=O)[C@@H](C[C@]2(O)c3ccccc3N3C(=O)C(C)(C)N[C@H]32)n2c1nc1ccccc1c2=O` was tested, and the IC50 was 100 µM.
Work on `CC(=O)O[C@@H](c1nc2ccccc2c(=O)n1[C@@H]1C[C@]2(OC1=O)c1ccccc1N1C(=O)C(C)(C)N(O)[C@H]12)C(C)C` yielded an IC50 of 100 µM.
In the case of `O=C1N[C@@H]2c3nc4ccccc4c(=O)n3[C@H]1CC21c2ccccc2N2C(=O)[C@@H]3CCCN3[C@H]21` (stereo not given in full), the IC50 is reported as 82 µM.
Work on `O=C1NCc2nc3ccccc3c(=O)n2[C@@H]1Cc1c[nH]c2ccccc12` yielded an IC50 of 100 µM.
`CC(C)[C@H]1NC(=O)[C@@H](C[C@]2(O)C(=O)Nc3ccccc32)n2c1nc1ccccc1c2=O` [CLADOQUINAZOLINE] was tested, and the IC50 was 100 µM.
For `CC(=O)O[C@H](c1nc2ccccc2c(=O)n1[C@@H]1C[C@]2(OC1=O)c1ccccc1N1C(=O)[C@H](C)N[C@H]12)C(C)C` [DEOXYNORTRYPTOQUIVALINE], the IC50 was 87 µM.
Molecule `CC(=O)O[C@H](c1nc2ccccc2c(=O)n1[C@@H]1C[C@]2(OC1=O)c1ccccc1N1C(=O)C(C)(C)N[C@H]12)C(C)C` [DEOXYTRYPTOQUIVALINE] has an IC50 of 85 µM.
`CC(C)[C@@H]1NC(=O)[C@@H](C[C@]2(O)C(=O)Nc3ccccc32)n2c1nc1ccccc1c2=O` [EPI-CLADOQUINAZOLINE] showed an IC50 of 100 µM.
Molecule `NC(=O)c1ncn([C@@H]2O[C@H](CO)[C@@H](O)[C@H]2O)n1` [RIBAVIRIN] has an IC50 of 87 µM.
In the case of `CC(=O)O[C@H](c1nc2ccccc2c(=O)n1[C@@H]1C[C@]2(OC1=O)c1ccccc1N1C(=O)C(C)(C)N(O)[C@H]12)C(C)C` [TRYPTOQUIVALINE], the IC50 is reported as 89 µM.
